The target in data set [1] is T1, Nuclear receptor ROR-gamma (Homo sapiens, UniProt P51449).
T1 sequence (P51449 whole entry): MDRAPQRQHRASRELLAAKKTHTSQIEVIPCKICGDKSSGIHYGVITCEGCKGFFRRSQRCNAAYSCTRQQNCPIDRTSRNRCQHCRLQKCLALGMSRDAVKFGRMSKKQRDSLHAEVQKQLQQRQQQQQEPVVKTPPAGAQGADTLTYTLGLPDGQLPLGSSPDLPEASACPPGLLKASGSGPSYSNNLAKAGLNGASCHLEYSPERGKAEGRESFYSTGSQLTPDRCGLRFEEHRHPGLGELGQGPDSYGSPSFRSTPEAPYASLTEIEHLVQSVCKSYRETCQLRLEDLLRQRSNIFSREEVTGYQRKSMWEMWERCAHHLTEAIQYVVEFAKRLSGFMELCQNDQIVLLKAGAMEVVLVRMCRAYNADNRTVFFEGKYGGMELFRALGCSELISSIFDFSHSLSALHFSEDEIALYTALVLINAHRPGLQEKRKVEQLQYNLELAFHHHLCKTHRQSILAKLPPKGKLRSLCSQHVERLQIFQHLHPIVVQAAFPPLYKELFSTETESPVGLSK
Kind of data set: Inhibition of human GAL4-fused RORgamma LBD transcriptional activity expressed in CHOK1 cells after 2 days by luciferase reporter gene assay. The data set is classed as cell-based. A general note: A reporter such as luciferase makes a cellular process visible.

The nature of data set [2]: Lipophilicity, log D of the compound. The data set is classed as physicochemical. The conditions noted are these: octanol/water.
In another data set the test system is Mus musculus. Description: Anti-inflammatory activity in C57BL/6 mouse model of IL23-induced dermatitis assessed as inhibition of ear swelling at 3 to 30 mg/kg, po administered once daily from day 1 to 11 and measured on days 1, 5, 8, 10, 12 post dose. The data set is classed as functional, organism-based. The gist of the method: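 IL-23 dermatitis: 250 ng recombinant mouse IL-23 in 20 μL PBS with 0.1% BSA injected intradermally into left ear of anesthetized mice on days 1, 3, 5, 8 and 10. Oral dosing at 3 and 30 mg/kg (vehicle 0.5% MC, 10 mL/kg) daily days 1–11. Left ear thickness measured by digital gauge on days 1, 5, 8, 10, 12; change from day 1 baseline.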

In data set [3] the target is T2, Nuclear receptor ROR-alpha (Homo sapiens, UniProt P35398).
T2 sequence (P35398 whole entry): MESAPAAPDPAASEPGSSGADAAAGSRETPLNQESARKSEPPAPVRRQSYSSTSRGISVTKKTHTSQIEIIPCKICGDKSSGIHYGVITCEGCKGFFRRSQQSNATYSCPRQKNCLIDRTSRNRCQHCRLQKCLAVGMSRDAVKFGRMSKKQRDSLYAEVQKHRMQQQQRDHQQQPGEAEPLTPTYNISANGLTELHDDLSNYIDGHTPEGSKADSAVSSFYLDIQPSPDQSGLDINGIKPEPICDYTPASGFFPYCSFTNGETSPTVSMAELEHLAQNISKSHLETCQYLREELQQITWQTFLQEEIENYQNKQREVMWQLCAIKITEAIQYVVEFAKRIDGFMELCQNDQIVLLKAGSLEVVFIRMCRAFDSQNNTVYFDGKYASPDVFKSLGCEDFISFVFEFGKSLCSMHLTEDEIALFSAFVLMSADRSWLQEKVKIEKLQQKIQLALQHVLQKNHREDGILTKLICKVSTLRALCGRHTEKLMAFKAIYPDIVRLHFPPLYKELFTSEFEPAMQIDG
Kind of data set: Inhibition of GAL4-fused human RORalpha transcriptional activity expressed in CHOK1 cells after 2 days by luciferase reporter gene assay. The data set is classed as cell-based.

Data set [4] can be described thus: Inhibition of GAL4-fused mouse LXR transcriptional activity expressed in CHOK1 cells after 2 days by luciferase reporter gene assay. In kind it is cell-based. The settings on record: CHO-K1, 48 h.
Data set [5] has as its target T3, Peroxisome proliferator-activated receptor gamma (Homo sapiens, UniProt P37231).
T3 sequence (P37231 whole entry): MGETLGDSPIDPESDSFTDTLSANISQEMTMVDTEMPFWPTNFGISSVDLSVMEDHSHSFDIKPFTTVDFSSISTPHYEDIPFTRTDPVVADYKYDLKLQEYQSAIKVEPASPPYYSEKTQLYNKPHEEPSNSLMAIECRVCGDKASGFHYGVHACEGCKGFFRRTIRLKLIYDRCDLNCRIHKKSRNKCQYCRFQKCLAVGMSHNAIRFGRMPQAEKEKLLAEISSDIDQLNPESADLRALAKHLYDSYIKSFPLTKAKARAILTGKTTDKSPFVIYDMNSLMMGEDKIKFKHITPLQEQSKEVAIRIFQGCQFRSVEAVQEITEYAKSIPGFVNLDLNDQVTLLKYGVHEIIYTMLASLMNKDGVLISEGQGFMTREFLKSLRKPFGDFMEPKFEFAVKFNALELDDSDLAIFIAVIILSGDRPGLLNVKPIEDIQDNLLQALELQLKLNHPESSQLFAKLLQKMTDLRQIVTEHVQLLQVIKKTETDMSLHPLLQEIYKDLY
Description: Inhibition of GAL4-fused human PPARgamma transcriptional activity expressed in CHOK1 cells after 2 days by luciferase reporter gene assay. In kind it is cell-based.

The target in another data set is Cytochrome P450 3A4 (Homo sapiens, UniProt P08684). Description: Time-dependent inhibition of human CYP3A4 using midazolam as substrate. In kind it is ADME.
Chain of Cytochrome P450 3A4 (P08684 whole entry): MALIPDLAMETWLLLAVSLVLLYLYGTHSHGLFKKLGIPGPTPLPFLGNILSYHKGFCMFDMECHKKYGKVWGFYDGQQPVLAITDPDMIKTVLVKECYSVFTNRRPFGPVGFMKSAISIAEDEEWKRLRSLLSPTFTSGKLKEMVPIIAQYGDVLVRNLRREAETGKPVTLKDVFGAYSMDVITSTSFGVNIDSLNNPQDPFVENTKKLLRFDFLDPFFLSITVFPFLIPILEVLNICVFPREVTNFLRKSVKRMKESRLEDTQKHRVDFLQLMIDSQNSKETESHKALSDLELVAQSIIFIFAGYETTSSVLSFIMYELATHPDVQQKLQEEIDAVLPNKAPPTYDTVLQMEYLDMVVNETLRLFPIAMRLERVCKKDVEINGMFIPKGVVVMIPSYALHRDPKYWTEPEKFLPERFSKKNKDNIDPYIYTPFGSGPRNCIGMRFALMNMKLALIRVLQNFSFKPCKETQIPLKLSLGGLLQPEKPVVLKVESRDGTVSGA
The target of another data set is Cytochrome P450 2D6 (Homo sapiens, UniProt P10635). Description: Time-dependent inhibition of human CYP2D6. In kind it is ADME.
Chain of Cytochrome P450 2D6 (P10635 whole entry): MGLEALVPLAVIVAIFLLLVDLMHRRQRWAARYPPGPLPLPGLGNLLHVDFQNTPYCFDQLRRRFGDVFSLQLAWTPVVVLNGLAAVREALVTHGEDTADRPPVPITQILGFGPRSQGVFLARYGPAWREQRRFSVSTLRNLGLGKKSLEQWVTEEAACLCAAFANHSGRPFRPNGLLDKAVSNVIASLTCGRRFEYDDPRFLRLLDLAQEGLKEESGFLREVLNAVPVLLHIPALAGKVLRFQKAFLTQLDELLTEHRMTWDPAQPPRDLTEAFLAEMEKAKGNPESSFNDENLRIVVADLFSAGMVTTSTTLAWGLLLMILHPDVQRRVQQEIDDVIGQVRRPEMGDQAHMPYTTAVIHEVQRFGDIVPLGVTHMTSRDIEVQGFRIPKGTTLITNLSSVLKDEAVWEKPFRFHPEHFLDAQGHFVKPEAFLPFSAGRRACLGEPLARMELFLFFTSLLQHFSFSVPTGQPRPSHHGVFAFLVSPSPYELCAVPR
A further data set has as its target T4, Cytochrome P450 1A2 (Homo sapiens, UniProt P05177).
T4 sequence (P05177 whole entry): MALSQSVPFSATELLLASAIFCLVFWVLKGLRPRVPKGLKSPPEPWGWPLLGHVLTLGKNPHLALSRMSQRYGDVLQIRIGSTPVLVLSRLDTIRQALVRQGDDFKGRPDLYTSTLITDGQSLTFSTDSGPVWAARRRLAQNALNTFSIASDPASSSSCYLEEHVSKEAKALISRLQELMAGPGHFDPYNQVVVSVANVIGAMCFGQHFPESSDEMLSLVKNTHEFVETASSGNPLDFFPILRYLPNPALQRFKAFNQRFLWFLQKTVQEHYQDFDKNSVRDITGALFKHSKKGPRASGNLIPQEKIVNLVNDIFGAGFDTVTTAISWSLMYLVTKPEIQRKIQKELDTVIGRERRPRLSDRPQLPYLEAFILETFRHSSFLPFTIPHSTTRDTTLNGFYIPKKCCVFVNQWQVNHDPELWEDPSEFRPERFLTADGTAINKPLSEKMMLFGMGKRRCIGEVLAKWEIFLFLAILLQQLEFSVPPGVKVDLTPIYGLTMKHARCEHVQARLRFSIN
Kind of data set: Time-dependent inhibition of human CYP1A2. In kind it is ADME.

The next data set addresses Cytochrome P450 2C19 (Homo sapiens, UniProt P33261). Description: Time-dependent inhibition of human CYP2C19. In kind it is ADME.
A short description of data set [6]: Volume of distribution at steady state in CD(SD) rat at 1 mg/kg, iv. The data set is classed as ADME, organism-based. The settings on record: in vivo, read-out: Vdss.
Data set [7] is described as follows: MRT in CD(SD) rat at 3 mg/kg, po. The data set is classed as ADME, organism-based. The conditions noted are these: in vivo.
Data set [8] in a line: Oral bioavailability in CD(SD) rat at 3 mg/kg. In kind it is ADME, organism-based. The conditions noted are these: in vivo.

The source made the active and inactive calls. No cut-off for these calls is given here.

Chain of Cytochrome P450 2C19 (P33261 whole entry): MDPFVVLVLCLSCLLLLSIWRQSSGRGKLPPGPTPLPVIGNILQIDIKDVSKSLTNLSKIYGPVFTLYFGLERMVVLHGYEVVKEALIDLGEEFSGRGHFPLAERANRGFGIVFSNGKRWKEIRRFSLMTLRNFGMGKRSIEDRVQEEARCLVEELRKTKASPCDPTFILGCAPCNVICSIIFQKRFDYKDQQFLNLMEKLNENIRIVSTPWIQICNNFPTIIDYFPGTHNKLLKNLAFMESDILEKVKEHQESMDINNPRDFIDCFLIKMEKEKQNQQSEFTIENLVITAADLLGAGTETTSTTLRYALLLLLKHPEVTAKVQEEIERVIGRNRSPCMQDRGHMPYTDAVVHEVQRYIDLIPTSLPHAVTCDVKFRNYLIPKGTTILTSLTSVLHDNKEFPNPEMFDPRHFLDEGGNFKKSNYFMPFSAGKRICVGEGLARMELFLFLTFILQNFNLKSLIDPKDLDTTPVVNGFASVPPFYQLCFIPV

Turning to `CC(C)(C)Cc1cc(-c2onc([C@@H](CCC(=O)[O-])CC(=O)Nc3ccc(Cl)cc3Cl)c2C2CC2)no1.[Na+]`, the EC50 was 0.009 µM in data set [1], > 20 µM in data set [3], > 20 µM in data set [4] and > 20 µM in data set [5]. The same compound came in with a logD in data set [2] of 4.2. In addition, in the data set on Mus musculus, the outcome was Active. Also, the IC50 against Cytochrome P450 3A4, at Cytochrome P450 2D6, at Cytochrome P450 1A2 and against Cytochrome P450 2C19 was > 50 µM in each case. For the same compound, the Vd in data set [6] was 0.76 L/kg. Besides, the MRT in data set [7] was found to be 4.9 h. In addition, in [8], the bioavailability was found to be 72%.

The EC50 is the concentration at which the effect is half-maximal. As usually defined, the logD is the decadic logarithm of the distribution of all forms, ionised or not, between an organic phase and buffer at a given pH. Higher therefore signals higher lipophilicity. By IC50 is commonly meant the midpoint of a concentration-inhibition curve. As a reminder, the MRT is a mean duration of stay, worked out from the concentration-time curve. The term bioavailability denotes the share of a dose that reaches the circulation, judged against a reference dose that is usually intravenous. Read a low bioavailability as poor availability.
